HER2 expr 66K – lowers expression of human Her2 kinase; 0.69% of 65,000 active; HER2 level % of control, % at 10 µM; SKBR-3 HER2 protein level, AlphaScreen, 18-24 h; hits give low values;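 active means HER2 level under 5% of the carrier-only control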;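 further: 100% = DMSO carrier and 0% = 500 nM PU-H71 HSP90 inhibitor; lower value means stronger loss of Her2 protein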
Hsp90 block – displaces geldanamycin probe from tumor Hsp90; P07900; NCI-N417 lysate Hsp90, Cy3B-geldanamycin FP displacement; inhibition, % at 30 µM; 0.35% of 64,000 active; AID 429;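 active means inhibition above 50%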;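 further: 0% = tracer plus lysate wells and 100% = tracer alone without lysate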
JNK3 inh – inhibitors of human JNK3 kinase; P53779; purified JNK3 kinase activity, HTS; inhibition, % at 8 µM; 0.61% of 60,000 active; AID 746; in the data active means inhibition above about 17%;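 further: 0% = DMSO and 100% = reference inhibitor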
Target sequence (P53779 whole entry, looked up): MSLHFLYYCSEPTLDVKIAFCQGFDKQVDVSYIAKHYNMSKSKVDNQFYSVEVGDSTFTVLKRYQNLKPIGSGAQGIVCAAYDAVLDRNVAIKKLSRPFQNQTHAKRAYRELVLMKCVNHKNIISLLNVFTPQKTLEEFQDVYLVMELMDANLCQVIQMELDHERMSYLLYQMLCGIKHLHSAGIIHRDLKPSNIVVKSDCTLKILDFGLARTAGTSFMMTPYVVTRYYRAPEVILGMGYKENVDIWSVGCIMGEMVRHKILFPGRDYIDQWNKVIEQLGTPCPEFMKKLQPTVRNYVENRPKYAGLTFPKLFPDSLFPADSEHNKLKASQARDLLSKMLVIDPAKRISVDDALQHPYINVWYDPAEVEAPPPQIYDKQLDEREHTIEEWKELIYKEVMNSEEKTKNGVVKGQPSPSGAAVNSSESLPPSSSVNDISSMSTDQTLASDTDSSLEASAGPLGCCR
Jurkat tox 60K – cytotoxicity toward Jurkat cells; Jurkat E6.1 viability, ATP luminescence, 48 h; inhibition, % at 4 µM; 1.2% of 56,000 active; AID 463;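 active means inhibition above the mean inhibition of all tested compounds plus 3 SD, cut at about 28% in these data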
AP ELISA ortho – alternative pathway complement inhibition, orthogonal assay | Human serum alternative complement pathway, LPS-coated ELISA, C3 deposition; tested in compound mixtures | inhibition, % at 5 µM | 0.08% of 62,000 active | AID 1235;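 active means inhibition above 30% in each of the two pooled mixtures holding the compound, so the lower value exceeds 30%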;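 further: 0% = serum in Mg-EGTA without compound and 100% = EDTA serum blank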
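Medium: diluted human serum in Mg2+-EGTA GVB++. Assay system: human serum complement alternative pathway, C3 deposition onto LPS. Also added: Plate-bound LPS. Technique: Anti-C3 ELISA, OD 450 nm. Measure: percent inhibition. Incubation: 1 h at 37 °C. Dosing: 5 µM each compound, pools of ten, 50 µM per pool.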
HEK293 NFkB inh – lowers PMA/ionomycin-induced NF-kB signal in HEK293 cells | HEK-293 NF-kB luciferase reporter, luminescence | inhibition, % at 3 µM | 0.21% of 62,000 active | AID 465;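 active means inhibition above the mean of all tested compounds plus 3 SD, cut at about 40% in these data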;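 further: 0% = stimulated DMSO wells and 100% = 10 µM reference inhibitor 5653914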
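Timing: 1 h pretreatment, 16 h stimulation, 37 °C; system: HEK-293 cells with stable firefly luciferase reporter driven by four HIV NF-kB elements; doses: 3 µM once, 0.30% DMSO; measured by: luciferase luminescence; control set: DMSO and 10 µM reference inhibitor; repeats: single test; reagent: PMA plus ionomycin mix as NF-kB-activating stimulus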
Active calls of the source: *. Compounds with a hit are over-represented: about 2.5% of the library has one in this group of screens.

COc1ccc(N2CSC3=C(C#N)C(c4ccc(OC)c(OC)c4)CC(=O)N3C2)c(OC)c1 (stereo unspecified) was read as HER2 expr 66K 83, Hsp90 block 77*, JNK3 inh 3, Jurkat tox 60K 7, AP ELISA ortho -8 and HEK293 NFkB inh 7.
For COc1cccc(NC(=O)C2CCCN(S(=O)(=O)c3cccc4cccnc34)C2)c1 (stereo unspecified) the results were HER2 expr 66K 94, Hsp90 block -3, JNK3 inh -9, Jurkat tox 60K -1, AP ELISA ortho -7 and HEK293 NFkB inh 9.
`Nc1ncnc2c1nc(Br)n2C1OC2COP(=O)(O)O[C@@H]2C1O` (stereo partly specified) gave Hsp90 block -2.
For CCOC(=O)c1[nH]c(C)c(C(=O)OCC)c1C the results were HER2 expr 66K 98, Hsp90 block -2, JNK3 inh 3, Jurkat tox 60K -7, AP ELISA ortho 5 and HEK293 NFkB inh 6.
For O=C(NC1c2ccccc2-c2ccccc21)N1CCCCC1 the results were HER2 expr 66K 68, Hsp90 block 1, JNK3 inh 7, Jurkat tox 60K 4, AP ELISA ortho 0 and HEK293 NFkB inh 43*.
For CC1(C)CCC=[N+]1[O-] the results were Hsp90 block -1.
`CCCCC(=O)Nc1ncc(Br)s1` gave HER2 expr 66K 58, Hsp90 block -2, JNK3 inh 28*, Jurkat tox 60K -1, AP ELISA ortho 10 and HEK293 NFkB inh 8.
COc1cc2c(cc1OC)C(C)N(C(=O)c1cc3ccccc3o1)CC2 (stereo unspecified) was read as HER2 expr 66K 90, Hsp90 block -4, JNK3 inh 2, Jurkat tox 60K 28*, AP ELISA ortho 14 and HEK293 NFkB inh 9.
Screening Nc1ccc2ncccc2c1N returned HER2 expr 66K -19*, Hsp90 block 101* and JNK3 inh -9.
COc1cccc(Cn2c(-c3nonc3N)nc3ccccc32)c1 was read as HER2 expr 66K 93, Hsp90 block -1, JNK3 inh 3, Jurkat tox 60K 81*, AP ELISA ortho 16 and HEK293 NFkB inh 12.
For Cc1ccc(-n2ncc3c(=O)n(CC(=O)NCc4ccco4)cnc32)cc1 the results were HER2 expr 66K 117, Hsp90 block 4, JNK3 inh 9, Jurkat tox 60K -6, AP ELISA ortho 8 and HEK293 NFkB inh 4.
`Cc1ccc(CNc2ccc(O)cc2)cc1` gave HER2 expr 66K 120, Hsp90 block 56*, JNK3 inh -11, Jurkat tox 60K 5, AP ELISA ortho 10 and HEK293 NFkB inh 1.
`CCn1cc(C(=O)O)c(=O)c2cc(F)c(N3CCNC(C)C3)c(F)c21` (stereo unspecified) gave Hsp90 block 2.
CCc1nn2c(=O)cc(CSc3nc4sc5c(c4c(=O)n3C)CCCC5)nc2s1 was read as HER2 expr 66K 124, Hsp90 block -3, JNK3 inh 0, Jurkat tox 60K -5, AP ELISA ortho 3 and HEK293 NFkB inh 22.
For c1ccc2[nH]c(SCc3ccc(-c4nnco4)cc3)nc2c1 the results were HER2 expr 66K 80, Hsp90 block 94*, JNK3 inh -1, Jurkat tox 60K 5, AP ELISA ortho 5 and HEK293 NFkB inh -7.
Screening O=c1cc(NCc2ccco2)[nH]c(=O)n1-c1ccc(Br)cc1 returned HER2 expr 66K 101, Hsp90 block -14, AP ELISA ortho 16 and HEK293 NFkB inh 17.
`Clc1ccc(OCCN2CCN(c3ncnc4sccc34)CC2)cc1` gave HER2 expr 66K 115, Hsp90 block -4, JNK3 inh -2, Jurkat tox 60K 44*, AP ELISA ortho 11 and HEK293 NFkB inh 62*.
`COc1ccc(Cl)cc1S(=O)(=O)n1cnc2ccccc21` gave HER2 expr 66K 98, Hsp90 block 2, JNK3 inh -8, Jurkat tox 60K 53*, AP ELISA ortho -3 and HEK293 NFkB inh 15.
`COc1ccc(/C(O)=C2/C(=O)C(=O)N(CCCN(C)C)C2c2ccco2)cc1Cl` (stereo unspecified) gave HER2 expr 66K 94, Hsp90 block -9, JNK3 inh 0 and AP ELISA ortho -3.
`C=CCN=C(NC#N)SCc1ccccc1Cl` gave HER2 expr 66K -4.6*, Hsp90 block 5, JNK3 inh -3, Jurkat tox 60K 5, AP ELISA ortho 15 and HEK293 NFkB inh 11.
For O=C(Cc1cccs1)Nc1nc2c(s1)CCCC2 the results were HER2 expr 66K 109, Hsp90 block -20, JNK3 inh 4, Jurkat tox 60K 38*, AP ELISA ortho 9 and HEK293 NFkB inh 46*.
`CCOC(=O)N1CCN(CC(=O)Nc2c(C(=O)OC)[nH]c3ccc(Cl)cc23)CC1` gave HER2 expr 66K 90, Hsp90 block -7, JNK3 inh -3, Jurkat tox 60K 31*, AP ELISA ortho -21 and HEK293 NFkB inh 28.
Screening O=C(CC1c2ccccc2Oc2ccccc21)N1CCN(c2ccccn2)CC1 returned HER2 expr 66K 86, Hsp90 block -4, JNK3 inh -4, Jurkat tox 60K 1, AP ELISA ortho 6 and HEK293 NFkB inh -3.
Screening CCCOc1ccccc1C1CC(=O)NC(C)=C1C(=O)OCC(C)C (stereo unspecified) returned HER2 expr 66K 95, Hsp90 block -1, JNK3 inh 0, Jurkat tox 60K 4, AP ELISA ortho 8 and HEK293 NFkB inh 8.
O=C(Nc1ccccc1C(F)(F)F)N1CCCCCC1 was read as HER2 expr 66K 164, Hsp90 block -2, JNK3 inh -3, Jurkat tox 60K 9, AP ELISA ortho -3 and HEK293 NFkB inh 20.
`O=C(CCN1CCN(c2ccccc2F)CC1)c1ccc(Br)cc1` gave HER2 expr 66K -16*, Hsp90 block -1, JNK3 inh -1, Jurkat tox 60K -5, AP ELISA ortho 18 and HEK293 NFkB inh 21.
CCCNCCCC(C)Nc1cc(OC)cc2c(C)ccnc12 (stereo unspecified) was read as Hsp90 block -6.
COc1ccc(S(=O)(=O)Nc2cc(Cl)ccc2OC)cc1 was read as HER2 expr 66K 55, Hsp90 block -1, JNK3 inh -1, Jurkat tox 60K 76*, AP ELISA ortho -4 and HEK293 NFkB inh 28.
`COc1ccc(-c2oc3ncnc(NCCCN4CCOCC4)c3c2-c2ccc(OC)cc2)cc1` gave HER2 expr 66K -2.9*, Hsp90 block -3, JNK3 inh -7, Jurkat tox 60K 8, AP ELISA ortho 3 and HEK293 NFkB inh 29.
Screening O=C(c1cccc(Cl)c1)N1CCN(C(=O)c2ccccc2F)CC1 returned HER2 expr 66K 109, Hsp90 block 0 and JNK3 inh 0.
For O=C(Nc1ccc(N2CCOCC2)c(F)c1)c1ccncc1 the results were HER2 expr 66K 73, Hsp90 block 4, JNK3 inh 6, Jurkat tox 60K 14, AP ELISA ortho 5 and HEK293 NFkB inh 8.
`CNc1nc(C)c(C(=O)OCC(=O)OC)s1` gave HER2 expr 66K 121, Hsp90 block 0, JNK3 inh -4, Jurkat tox 60K 2, AP ELISA ortho 1 and HEK293 NFkB inh 10.
`CC(C)n1c(SCc2ccc(Cl)cc2)nc2c1c(=O)[nH]c(=O)n2C` gave HER2 expr 66K -55*, Hsp90 block -1, JNK3 inh 0, Jurkat tox 60K -6, AP ELISA ortho -3 and HEK293 NFkB inh 9.
